From ChEMBL document CHEMBL4715860 (J Med Chem, 2020)
Activity calls are given as the source filed them. The calls are words filed in the database; no cut-off is given here.

Columns and labels:
[1] = target: PI3-kinase p110-alpha/p85-alpha (Homo sapiens, UniProt P42336); experiment: Inhibition of alexa fluor 647-labeled kinase tracer 314 binding to recombinant human N-terminal His-tagged p110alpha/p85alpha expressed in baculovirus expression system measured after 60 mins by LanthaScreen TR-FRET assay relative to control
[2] = target: Serine/threonine-protein kinase mTOR (Homo sapiens, UniProt P42345); experiment: Inhibition of alexa fluor 647-labeled kinase tracer 314 binding to recombinant human N-terminal GST-tagged mTOR (1360 to 2549 residues) expressed in baculovirus expression system measured after 60 mins by TR-FRET based LanthaScreen Eu kinase binding assay
[3] = Substrate activity at human P-glycoprotein stably expressed in MDCK cells at 1 uM measured after 5 to 20 mins by UPLC-MS/MS analysis; format: ADME, cell-based; details: time 5-20 min
Method in brief: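 CRISPR canine-MDR1-knockout MDCKII cells stably expressing human MDR1, with the knockout parent line as control. Cells grown 5 days on TransWell filters and preincubated in HBSS 30 min at 37 °C. Compound at 1 μM added apical or basolateral. Receiver sampled at 5, 10 and 20 min; UPLC-MS/MS.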

[4] = Inhibition of mTOR2 in human A2058 cells assessed as reduction in PKB/Akt phosphorylation at Ser473 incubated for 1 hr by Western blot analysis; format: cell-based; details: A2058, 1 h
Method in brief: (§1)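 A2058 cells grown 24 h at 37 °C, then exposed to inhibitor or DMSO for 1 h. Cells were PFA-fixed and stained for pPKB Ser473 or pS6 Ser235/236 by in-cell western with IR-dye secondary antibodies. Signal normalized to tubulin and to DMSO. IC50 from a 7-point (triplicate) or 11-point (duplicate) 1:2 series.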

[5] = Inhibition of mTORC1 in human A2058 cells assessed as reduction in RPS6 phosphorylation at S235/236 residue incubated for 1 hrs by Western blot analysis; format: cell-based; details: A2058, 1 h; method in brief: as §1
[6] = AUC (0 to 8 hrs) in male Sprague-Dawley rat plasma at 5 mg/kg, po; format: ADME, organism-based; set-up: time < 8 hr, route oral, dose 5 mg/kg
Method in brief: (§2)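 Male Sprague Dawley rats, single oral dose of 5 mg/kg. Plasma and brain concentrations measured over 8 h, n = 3, mean ± SEM; AUC0−8 computed from the time course.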

[7] = AUC (0 to 8 hrs) in male Sprague-Dawley rat brain at 5 mg/kg, po; format: ADME, organism-based; set-up: time < 8 hr, route oral, dose 5 mg/kg; details: in vivo; method in brief: as §2
[8] = Metabolic stability in CD1 mouse hepatocytes assessed as half-life at 5 uM incubated for 3 hrs by LC-MS analysis; format: ADME, cell-based, Hepatocyte
Method in brief: (§3)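 Cryopreserved primary hepatocytes in suspension from CD-1 mouse, Sprague-Dawley rat, Beagle dog and human. Compound at 5 μM final (from 10 mM DMSO stock). Samples taken at 0, 15, 60, 90 and 180 min and quenched with ACN plus internal standard. Parent quantified by LC-MS. Hepatocyte-free medium incubations served as negative control; 7-ethoxycoumarin as positive control. Duplicate; CLint per 10^6 cells and t1/2.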

[9] = Metabolic stability in Sprague-Dawley rat hepatocytes assessed as half-life at 5 uM incubated for 3 hrs by LC-MS analysis; format: ADME, cell-based, Hepatocyte; method in brief: as §3
[10] = Metabolic stability in Beagle dog hepatocytes assessed as half-life at 5 uM incubated for 3 hrs by LC-MS analysis; format: ADME, cell-based, Canis lupus familiaris, Hepatocyte; method in brief: as §3
[11] = Metabolic stability in human hepatocytes assessed as half-life at 5 uM incubated for 3 hrs by LC-MS analysis; format: ADME, cell-based, Hepatocyte
Method in brief: as §3, with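 “stock).” for “stock). Samples taken at 0, 15, 60, 90 and 180 min and quenched with ACN plus internal standard.”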

[12] = Cmax in C57BL/6J mouse plasma at 25 mg/kg, po administered as single dose by mass spectrometry based UHPLC analysis; format: ADME, organism-based; set-up: route oral, dose 25 mg/kg
Method in brief: (§4)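 One oral dose of 25 mg/kg to female C57BL/6J mice. Plasma and brain concentrations followed over time, n = 3 per time point (mean).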

[13] = Tmax in C57BL/6J mouse plasma at 25 mg/kg, po administered as single dose by mass spectrometry based UHPLC analysis; format: ADME, organism-based
Method in brief: (§5)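 Female C57BL/6J mice given a single oral dose of 25 mg/kg. Plasma and brain levels followed over time (n = 3 per time point, mean). Tmax is the time of maximal concentration.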

[14] = Elimination half life in C57BL/6J mouse plasma at 25 mg/kg, po administered as single dose by mass spectrometry based UHPLC analysis; format: ADME, organism-based; details: read-out: beta t1/2 (converted); method in brief: as §4
[15] = AUC (0 to 8 hrs) in C57BL/6J mouse plasma at 25 mg/kg, po administered as single dose by mass spectrometry based UHPLC analysis; format: ADME, organism-based; set-up: time < 8 hr, route oral, dose 25 mg/kg; method in brief: as §4
[16] = Clearance in C57BL/6J mouse plasma at 25 mg/kg, po administered as single dose by mass spectrometry based UHPLC analysis; format: ADME, organism-based; method in brief: as §4
[17] = Cmax in C57BL/6J mouse brain at 25 mg/kg, po administered as single dose by mass spectrometry based UHPLC analysis; format: ADME, organism-based; set-up: route oral, dose 25 mg/kg; method in brief: as §4
[18] = Tmax in C57BL/6J mouse brain at 25 mg/kg, po administered as single dose by mass spectrometry based UHPLC analysis; format: ADME, organism-based; method in brief: as §5
[19] = Elimination half life in C57BL/6J mouse brain at 25 mg/kg, po administered as single dose by mass spectrometry based UHPLC analysis; format: ADME, organism-based; details: read-out: beta t1/2 (converted); method in brief: as §4
[20] = AUC (0 to 8 hrs) in C57BL/6J mouse brain at 25 mg/kg, po administered as single dose by mass spectrometry based UHPLC analysis; format: ADME, organism-based; set-up: time < 8 hr, route oral, dose 25 mg/kg; method in brief: as §4
Mus musculus [21] = experiment: In vivo inhibition of PI3Kalpha in C57BL/6J mouse assessed as increase in plasma glucose concentration at 25 mg/kg, po measured after 8 hrs by glucoseoxidase-peroxide coupled colorimetric assay; format: functional, organism-based
Method in brief: (§6)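 Female C57BL/6J mice given one oral dose (25 mg/kg); plasma insulin and glucose monitored over time, mean ± SEM.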

Mus musculus [22] = experiment: In vivo inhibition of PI3Kalpha C57BL/6J mouse assessed as increase in plasma insulin concentration at 25 mg/kg, po measured after 8 hrs by ELISA; format: functional, organism-based; method in brief: as §6

Chain of PI3-kinase p110-alpha/p85-alpha (P27986 whole entry, the tested form may be a part): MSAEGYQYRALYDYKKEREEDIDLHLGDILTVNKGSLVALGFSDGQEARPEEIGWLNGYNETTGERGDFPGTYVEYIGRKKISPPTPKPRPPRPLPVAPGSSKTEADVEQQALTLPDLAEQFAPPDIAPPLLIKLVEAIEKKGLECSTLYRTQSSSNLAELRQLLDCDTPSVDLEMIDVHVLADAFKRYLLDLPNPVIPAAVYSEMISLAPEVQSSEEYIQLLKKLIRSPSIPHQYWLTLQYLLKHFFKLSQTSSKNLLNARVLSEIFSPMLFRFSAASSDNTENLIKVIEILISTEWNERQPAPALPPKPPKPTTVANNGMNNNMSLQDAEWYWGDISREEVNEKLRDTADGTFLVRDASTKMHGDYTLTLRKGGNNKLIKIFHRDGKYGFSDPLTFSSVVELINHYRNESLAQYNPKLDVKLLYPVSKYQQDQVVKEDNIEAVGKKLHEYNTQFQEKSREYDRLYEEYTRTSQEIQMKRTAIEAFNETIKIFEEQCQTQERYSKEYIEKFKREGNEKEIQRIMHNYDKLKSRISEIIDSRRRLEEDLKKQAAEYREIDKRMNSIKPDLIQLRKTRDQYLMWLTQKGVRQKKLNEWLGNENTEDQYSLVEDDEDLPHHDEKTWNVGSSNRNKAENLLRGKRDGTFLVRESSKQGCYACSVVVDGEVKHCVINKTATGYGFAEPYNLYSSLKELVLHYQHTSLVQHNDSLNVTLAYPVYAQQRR
Chain of PI3-kinase p110-alpha/p85-alpha (P42336 whole entry, the tested form may be a part): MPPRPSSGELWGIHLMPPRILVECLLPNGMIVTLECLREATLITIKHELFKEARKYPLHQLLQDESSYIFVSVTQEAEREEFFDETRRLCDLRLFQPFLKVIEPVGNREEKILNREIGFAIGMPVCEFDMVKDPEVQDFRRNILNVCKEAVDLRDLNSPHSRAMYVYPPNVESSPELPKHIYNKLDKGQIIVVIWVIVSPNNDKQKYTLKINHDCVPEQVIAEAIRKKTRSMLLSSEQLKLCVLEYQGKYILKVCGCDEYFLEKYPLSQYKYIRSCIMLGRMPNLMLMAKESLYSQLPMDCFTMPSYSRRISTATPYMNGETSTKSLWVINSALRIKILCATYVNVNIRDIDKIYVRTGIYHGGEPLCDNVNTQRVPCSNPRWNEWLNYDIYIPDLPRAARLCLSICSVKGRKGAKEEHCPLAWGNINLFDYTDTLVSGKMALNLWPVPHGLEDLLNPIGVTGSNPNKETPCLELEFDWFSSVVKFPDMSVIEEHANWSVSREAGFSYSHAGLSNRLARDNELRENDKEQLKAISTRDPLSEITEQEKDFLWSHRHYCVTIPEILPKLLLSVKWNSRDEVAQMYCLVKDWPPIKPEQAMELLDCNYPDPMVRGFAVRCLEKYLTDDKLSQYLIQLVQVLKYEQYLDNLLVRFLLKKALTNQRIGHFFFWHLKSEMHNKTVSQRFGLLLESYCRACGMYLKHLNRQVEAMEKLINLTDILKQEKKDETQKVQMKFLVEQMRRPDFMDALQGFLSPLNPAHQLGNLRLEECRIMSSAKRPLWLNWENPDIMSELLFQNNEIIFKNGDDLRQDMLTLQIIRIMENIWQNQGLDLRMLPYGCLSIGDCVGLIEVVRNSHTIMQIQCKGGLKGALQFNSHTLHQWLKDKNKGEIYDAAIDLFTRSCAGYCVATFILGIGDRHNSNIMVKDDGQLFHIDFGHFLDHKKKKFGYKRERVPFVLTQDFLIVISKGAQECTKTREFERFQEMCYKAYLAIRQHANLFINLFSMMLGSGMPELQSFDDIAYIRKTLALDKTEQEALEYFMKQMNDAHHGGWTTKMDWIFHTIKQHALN

Row | Ki [1] [nM] | Ki [2] [nM] | IC50 [4] [nM] | IC50 [5] [nM] | SMILES | further results
1 | 19 | 8 |  |  | C[C@@H]1COCCN1c1nc(-c2cnc(N)cc2C(F)F)nc(N2CCOCC2)n1 | Activity [3]: Not Active
2 | 469 | 14 | 436 | 261 | C[C@@H]1COCCN1c1nc(-c2cnc(N)cc2C(F)F)nc(N2CCOC[C@H]2C)n1 | 
3 |  |  |  |  | C[C@@H]1COCCN1c1nc(-c2cnc(N)cn2)nc2c1C[C@@H]1COCCN21 | AUC(0-t) at 8 h [6]: > 5500 ng·h/mL; AUC [7]: < 110 ng·h/g
4 | 63 | 67 | 248 | 241 | CC[C@H]1COCCN1c1nc(-c2cnc(N)cc2C(F)F)nc(N2CCOC[C@H]2C)n1 | 
5 | 233 | 6.4 | 200 | 136 | C[C@@H]1COCCN1c1nc(-c2cnc(N)cc2C(F)F)nc(N2[C@@H](C)COC[C@@H]2C)n1 | 
6 |  |  |  |  | CCOc1ccc2ccc(=O)oc2c1 | half-life at 5 µM [8]: 21 min; half-life at 5 µM [9]: 55 min; half-life at 5 µM [10]: 14 min; half-life at 5 µM [11]: 31 min
7 | 404 | 11 | 271 | 192 | C[C@@H]1COCCN1c1nc(-c2cnc(N)cc2C(F)F)nc(N2CCOCC23CCC3)n1 | 
8 | 33 | 11 | 173 | 137 | C[C@@H]1COCCN1c1nc(-c2cnc(N)cc2C(F)F)nc(N2CCOC[C@@H]2C)n1 | Activity [3]: Not Active
9 | > 1000 | 50 | 1480 | > 1000 | C[C@@H]1COCCN1c1nc(-c2cnc(N)cc2C(F)F)nc(N2CCOC[C@H]2CO)n1 | 
10 | > 1000 | 42 | 1340 | 561 | C[C@@H]1CN(c2nc(-c3cnc(N)cc3C(F)F)nc(N3CCOC[C@H]3C)n2)C[C@H](C)O1 | 
11 | > 1000 | 25 | 506 | 392 | C[C@@H]1COCCN1c1nc(-c2cnc(N)cc2C(F)F)nc(N2[C@H](C)COC[C@H]2C)n1 | 
12 | > 1000 | 28 | 524 | 471 | C[C@@H]1COCCN1c1nc(-c2cnc(N)cc2C(F)F)nc(N2CCOC[C@@H]2CO)n1 | 
13 |  |  |  |  | CNC(=O)c1cccc(-c2ccc3c(N4CCOC[C@@H]4C)nc(N4CCOC[C@@H]4C)nc3n2)c1 [VISTUSERTIB] | Cmax [12]: 7190 ng/mL; Tmax [13]: 30 min; half-life [14]: 450 min; AUC(0-t) at 8 h [15]: 33700 ng·h/mL; CL/F [16]: 11 mL/min/kg; Cmax [17]: 286 ng/mL; Tmax [18]: 30 min; half-life [19]: 516 min; AUC(0-t) at 8 h [20]: 1340 ng·h/mL; inhibition (Mus musculus [21]): inactive; inhibition (Mus musculus [22]): inactive
14 | > 1000 | 23 | 956 | 426 | COC[C@@H]1COCCN1c1nc(-c2cnc(N)cc2C(F)F)nc(N2CCOC[C@H]2C)n1 | 
15 | 65 | 18 | 231 | 238 | CC[C@@H]1COCCN1c1nc(-c2cnc(N)cc2C(F)F)nc(N2CCOC[C@H]2C)n1 | 

Row | SMILES | Ki [1] [nM] | Ki [2] [nM] | IC50 [4] [nM] | IC50 [5] [nM] | further results
16 | C[C@@H]1COCCN1c1nc(-c2cnc(N)cc2C(F)F)nc(N2C3COCC2C3)n1 | > 1000 | 73 | 1560 | 407 | 
